Measurements as given in ChEMBL document CHEMBL3286319, “Hyafurones, hyapyrrolines, and hyapyrones: polyketides from Hyalangium minutum” (J Nat Prod, 2014).
Values after ≈ are worked out from the molar mass of the structure shown. Active and inactive are the calls of the source. The rule behind the calls is not given here.

Assays:
Pseudomonas aeruginosa = assay: Antibacterial activity against Pseudomonas aeruginosa by serial dilution method; assay type: functional
[1] = tested on: Schizosaccharomyces pombe; assay: Antifungal activity against Schizosaccharomyces pombe by serial dilution method; assay type: functional
Method in brief: (§1)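 MIC by 1:1 serial dilution in 96-well microtiter plates. Yeasts and fungi were grown in MYC medium (1.0% glucose, 1.0% phytone peptone, 50 mM HEPES, pH 7.0).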

Mycolicibacterium phlei = assay: Antibacterial activity against Mycobacterium phlei by serial dilution method; assay type: functional
Wickerhamomyces anomalus = assay: Antifungal activity against Pichia anomala by serial dilution method; assay type: functional; details: Hansenula anomala; method in brief: as §1
[2] = tested on: Chromobacterium violaceum; assay: Antibacterial activity against Chromobacterium violaceum by serial dilution method; assay type: functional
L929 = assay: Cytotoxicity against mouse L929 cells by MTT assay; assay type: cell-based
Rhodotorula glutinis = assay: Antifungal activity against Rhodotorula glutinis by serial dilution method; assay type: functional; method in brief: as §1
Micrococcus luteus = assay: Antibacterial activity against Micrococcus luteus by serial dilution method; assay type: functional
Candida albicans = assay: Antifungal activity against Candida albicans by serial dilution method; assay type: functional; method in brief: as §1
Escherichia coli = assay: Antibacterial activity against Escherichia coli TolC by serial dilution method; assay type: functional
Mucor hiemalis = assay: Antifungal activity against Mucor hiemalis by serial dilution method; assay type: functional; method in brief: as §1
Nocardia = assay: Antibacterial activity against Nocardia flava by serial dilution method; assay type: functional
Staphylococcus aureus = assay: Antibacterial activity against Staphylococcus aureus by serial dilution method; assay type: functional
Leishmania donovani = assay: Antiparasitic activity against Leishmania donovani axenic amastigotes; assay type: functional, organism-based
Plasmodium falciparum = assay: Antiparasitic activity against Plasmodium falciparum K1; assay type: functional, organism-based
HUVEC = assay: Cytotoxicity against HUVEC by MTT assay; assay type: cell-based; details: Homo sapiens
[3] = tested on: Trypanosoma brucei rhodesiense; assay: Antiparasitic activity against Trypanosoma brucei rhodesiense; assay type: functional, organism-based
Trypanosoma cruzi = assay: Antiparasitic activity against Trypanosoma cruzi; assay type: functional, organism-based

| SMILES | MIC (Pseudomonas aeruginosa) | MIC [1] | MIC (Mycolicibacterium phlei) | MIC (Wickerhamomyces anomalus) | MIC [2] | MIC (Rhodotorula glutinis) | MIC (Micrococcus luteus) | MIC (Candida albicans) | MIC (Escherichia coli) | MIC (Mucor hiemalis; read-out: MIC) | MIC (Nocardia; read-out: MIC) | MIC (Staphylococcus aureus) | MIC (Mucor hiemalis) | MIC (Nocardia) | IC50 (L929) | Activity (Leishmania donovani) | Activity (Plasmodium falciparum) | IC50 (HUVEC) | Activity [3] | Activity (Trypanosoma cruzi) |
| --- | --- | --- | --- | --- | --- | --- | --- | --- | --- | --- | --- | --- | --- | --- | --- | --- | --- | --- | --- | --- |
| CC(/C=C/CCCC/C=C/c1oc(=O)c(C)c(O)c1C)=C\C=C\C(C)C(O)C(C)CCc1ccccc1 (stereo not given) | > 67 µg/mL | > 67 µg/mL | > 67 µg/mL | > 67 µg/mL | > 67 µg/mL | > 67 µg/mL | > 67 µg/mL | > 67 µg/mL | > 67 µg/mL | 33.3 µg/mL (≈ 66 µM) | 16.6 µg/mL (≈ 32.9 µM) | > 67 µg/mL |  |  | 22 µM |  |  |  |  |  |
| CC1=C(O)C(C)O/C(=C/CC(O)\C=C/C=C/C(C)=C/C=C/C(C)C(O)C(C)CCc2ccccc2)C1=O (stereo not given) | > 67 µg/mL | > 67 µg/mL | > 67 µg/mL | > 67 µg/mL | > 67 µg/mL | > 67 µg/mL | > 67 µg/mL | > 67 µg/mL | > 67 µg/mL | ≤ 67 µg/mL |  | > 67 µg/mL |  | > 67 µg/mL |  |  |  |  |  |  |
| CC1=C(CC(O)CC(O)\C=C/C=C/C(C)=C/C=C/C(C)C(O)C(C)CCc2ccccc2)[N+](C)(CCO)C(C)(O)C1=O (stereo not given) | > 67 µg/mL | > 67 µg/mL | > 67 µg/mL | > 67 µg/mL | > 67 µg/mL | > 67 µg/mL | > 67 µg/mL | > 67 µg/mL | > 67 µg/mL | > 67 µg/mL | > 67 µg/mL | > 67 µg/mL |  |  |  |  |  |  |  |  |
| CC1=C(/C=C/CC(O)\C=C/C=C/C(C)=C/C=C/C(C)C(O)C(C)CCc2ccccc2)OC(C)(O)C1=O (stereo not given) | > 67 µg/mL | > 67 µg/mL | > 67 µg/mL | > 67 µg/mL | > 67 µg/mL | > 67 µg/mL | > 67 µg/mL | > 67 µg/mL | > 67 µg/mL |  | 8.3 µg/mL (≈ 16.4 µM) | > 67 µg/mL | > 67 µg/mL |  |  |  |  |  |  |  |

More lines, main results first:

| MIC (Pseudomonas aeruginosa) | MIC [1] | MIC (Mycolicibacterium phlei) | MIC (Wickerhamomyces anomalus) | MIC [2] | MIC (Rhodotorula glutinis) | MIC (Micrococcus luteus) | MIC (Candida albicans) | MIC (Escherichia coli) | MIC (Mucor hiemalis; read-out: MIC) | MIC (Nocardia; read-out: MIC) | MIC (Staphylococcus aureus) | MIC (Mucor hiemalis) | MIC (Nocardia) | SMILES | IC50 (L929) | Activity (Leishmania donovani) | Activity (Plasmodium falciparum) | IC50 (HUVEC) | Activity [3] | Activity (Trypanosoma cruzi) |
| --- | --- | --- | --- | --- | --- | --- | --- | --- | --- | --- | --- | --- | --- | --- | --- | --- | --- | --- | --- | --- |
| > 67 µg/mL | > 67 µg/mL | > 67 µg/mL | > 67 µg/mL | > 67 µg/mL | > 67 µg/mL | > 67 µg/mL | > 67 µg/mL | > 67 µg/mL |  |  | > 67 µg/mL | > 67 µg/mL | > 67 µg/mL | CC1=C(CC(O)CC(O)\C=C/C=C/C(C)=C/C=C/C(C)C(O)C(C)CCc2ccccc2)N(CCO)C(C)(O)C1=O (stereo not given) |  |  |  |  |  |  |
| > 67 µg/mL | > 67 µg/mL | > 67 µg/mL | > 67 µg/mL | > 67 µg/mL | > 67 µg/mL | > 67 µg/mL | > 67 µg/mL | > 67 µg/mL |  |  | > 67 µg/mL | > 67 µg/mL | > 67 µg/mL | CC1=C(CC(O)CC(O)\C=C/C=C/C(C)=C/C=C/C(C)C(O)C(C)CCc2ccccc2)OC(C)(O)C1=O (stereo not given) |  | inactive | inactive | 2670 nM | inactive | inactive |
| > 67 µg/mL | > 67 µg/mL | > 67 µg/mL | > 67 µg/mL | > 67 µg/mL | > 67 µg/mL | > 67 µg/mL | > 67 µg/mL | > 67 µg/mL |  |  | > 67 µg/mL | > 67 µg/mL | > 67 µg/mL | CC1=C(CC(O)CC(O)/C=C/C=C/C(C)=C/C=C/C(C)C(O)C(C)CCc2ccccc2)OC(C)(O)C1=O (stereo not given) |  |  |  |  |  |  |
